Data on six molecules can be found in ChEMBL document CHEMBL4665894, “Driving Potency with Rotationally Stable Atropisomers: Discovery of Pyridopyrimidinedione-Carbazole Inhibitors of BTK” (ACS Med Chem Lett, 2020).

Data set [1] concerns the target T1, Tyrosine-protein kinase BTK (Homo sapiens, UniProt Q06187). The experiment in a line: Inhibition of BTK in human Ramos B cells assessed as reduction in goat anti human IgM-stimulated calcium flux preincubated for 1 hr followed by goat anti human IgM addition and measured for 180 secs by FLIPR assay. The class given is cell-based. In general terms: Calcium assays in cells follow changes in intracellular calcium, usually with a dye or a luminescent sensor.

A short description of data set [2]: AUC in mouse at 10 mg/kg, PO. The class given is ADME, organism-based. The arrangement: dose 10 mg/kg. The settings on record: in vivo.
Data set [3] in a line: Cmax in mouse at 10 mg/kg, PO. The class given is ADME, organism-based. Details: route oral, dose 10 mg/kg. The settings on record: in vivo.
For the next data set, the species on record is Homo sapiens. The data set is described as follows: Selectivity ratio of IC50 for JAK2 (unknown origin) to IC50 for recombinant full-length His-tagged human BTK expressed in baculovirus expression system.
In data set [4] the target is T1, Tyrosine-protein kinase BTK. The experiment in a line: Inhibition of BTK in human whole blood assessed as reduction in goat anti human IgM/human IL4-stimulated CD69 cell surface expression on peripheral B cells incubated for 18 hrs by FACS analysis. Type of data set: tissue-based. A general note: A flow cytometer gives signals particle by particle.
Data set [5] shares this target. The data set is described as follows: Inhibition of recombinant full-length His-tagged human BTK expressed in baculovirus expression system using fluoresceinated peptide as substrate incubated for 60 mins by fluorescence assay.
Data set [6] is described as follows: Stability of the compound in human whole blood assessed drug degradation at 0.5 uM incubated for 10 mins. The class given is ADME, tissue-based. The settings on record: read-out: Drug degradation. The method in brief:
(§1)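 Test compound spiked into human whole blood at 0.5 µM and incubated; remaining parent tracked over time, with samples at 10 min and at 2 h.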

Data set [7] can be described thus: Stability of the compound in human whole blood assessed drug degradation at 0.5 uM incubated for 2 hrs. The class given is ADME, tissue-based. The settings on record: read-out: Drug degradation. Summed up: as §1
Data set [8] can be described thus: Glutathione reactivity in human liver microsomes assessed as GSH-adduct formation at 10 uM incubated for 60 mins. Type of data set: ADME. The settings on record: 1 h.
The next data set relates to B cell. The experiment in a line: Antiproliferative activity against anti-IgM/IgG-induced human peripheral B cells. The class given is functional, cell-based. The method in brief:
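B cell receptor stimulation of human peripheral B cells with anti-IgM/IgG (proliferation read-out), of human whole blood with anti-IgM (CD69 surface expression), and of mouse whole blood with anti-IgM/IgG (CD69 surface expression). IC50 reported as the mean of at least three determinations; for line 9 a single determination is also reported.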

By IC50 is commonly meant the midpoint of a concentration-inhibition curve. Broadly, the AUC is concentration integrated over time. For orientation: Cmax means the peak of the concentration-time curve.

SMILES strings stand for the structures. “And” between values parts separate entries of the source, which are not always exact repeats. Equal values may be shown once.

T1 sequence (Q06187 whole entry): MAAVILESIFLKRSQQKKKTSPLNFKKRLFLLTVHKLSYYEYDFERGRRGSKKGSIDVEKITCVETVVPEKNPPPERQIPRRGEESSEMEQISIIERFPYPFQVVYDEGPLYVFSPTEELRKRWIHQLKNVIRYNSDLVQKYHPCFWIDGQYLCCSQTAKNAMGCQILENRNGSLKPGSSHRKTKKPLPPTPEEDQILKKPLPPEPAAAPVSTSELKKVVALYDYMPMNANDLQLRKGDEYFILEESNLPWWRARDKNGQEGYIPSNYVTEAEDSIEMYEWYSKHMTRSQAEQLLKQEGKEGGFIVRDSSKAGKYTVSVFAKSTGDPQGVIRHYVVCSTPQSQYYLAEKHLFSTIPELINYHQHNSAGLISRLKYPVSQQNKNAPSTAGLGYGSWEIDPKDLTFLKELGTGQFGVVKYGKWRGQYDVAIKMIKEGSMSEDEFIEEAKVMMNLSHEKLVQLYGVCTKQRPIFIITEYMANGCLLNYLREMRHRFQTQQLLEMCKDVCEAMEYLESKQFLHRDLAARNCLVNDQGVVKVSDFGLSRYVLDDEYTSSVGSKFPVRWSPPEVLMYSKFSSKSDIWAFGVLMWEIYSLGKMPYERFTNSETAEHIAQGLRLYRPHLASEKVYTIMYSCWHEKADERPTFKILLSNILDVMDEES

For `COc1ccn2c(=O)n(-c3cccc(-c4ccc(C(N)=O)c5[nH]c6cc(C(C)(C)O)ccc6c45)c3C)c(=O)cc2c1`, the half-inhibitory concentration (IC50) worked out at 19 nM in data set [1] and 140 nM in data set [4]. Besides, the exposure (AUC) in data set [2] was found to be 3.9 µM·h. Also, the Cmax in [3] was determined as 1300 nM. In addition, the Ratio IC50 in the data set listed under Homo sapiens was determined as 1600.

As for `Cc1c(-c2ccc(C(N)=O)c3[nH]c4cc(C(C)(C)O)ccc4c23)cccc1-n1c(=O)cc2cc(Cl)ccn2c1=O`, the IC50 in [1] is 3.1 nM; in data set [5], 0.49 nM; in data set [4], 3000 nM. Moreover, in data set [6], the metabolised at 10 min, 0.5 µM was greater than 85%. Further, in [7], the metabolised at 2 h, 0.5 µM amounted to 100%. The Ratio IC50 in the data set filed under Homo sapiens came to 1500. Also, the Stabilty entry in [8] is listed as “Unstable”.

As to `Cc1c(-c2ccc(C(N)=O)c3[nH]c4cc(C(C)(C)O)ccc4c23)cccc1-n1cnc2ccccc2c1=O`, the AUC in [2] worked out at 80 µM·h. In the data set with B cell, the half-maximal inhibitory concentration (IC50) is 8 nM.

Regarding `COc1cccn2c(=O)n(-c3cccc(-c4ccc(C(N)=O)c5[nH]c6cc(C(C)(C)O)ccc6c45)c3C)c(=O)cc12`, the IC50 in [1] was 19 nM; in data set [4] it was 140 nM. Further, in data set [2], the AUC turned out to be 4 µM·h. For the same molecule, the Cmax in data set [3] was 1300 nM. In addition, the Ratio IC50 in the data set filed under Homo sapiens worked out at 1900.

As to `Cc1c(-c2ccc(C(N)=O)c3[nH]c4cc(C(C)(C)O)ccc4c23)cccc1-n1c(=O)cc2c(F)cccn2c1=O`, the half-inhibitory concentration (IC50) in [1] is 19 nM and 18 nM and 14 nM; in [5], 0.86 nM; in data set [4], 75 nM and 91 nM and 79 nM. The same molecule returned an AUC in [2] of 28 µM·h. Besides, in [3], the highest level (Cmax) was 5200 nM. In addition, the Ratio IC50 in the data set filed under Homo sapiens was 1100 and 500 and 870.

As to `Cc1c(-c2ccc(C(N)=O)c3[nH]c4cc(C(C)(C)O)ccc4c23)cccc1-n1c(=O)cc2c(Cl)cccn2c1=O`, the IC50 in [1] was 12 nM and 18 nM and 13 nM; in data set [4], 120 nM and 78 nM and 69 nM. Besides, the AUC in [2] amounted to 23 µM·h. For the same molecule, the Cmax in data set [3] came to 3500 nM. The Ratio IC50 in the data set filed under Homo sapiens was 1400 and 1100 and 2500. In addition, in [8], the Stabilty entry is “Stable”.
